ChEMBL document CHEMBL2150936, “Anticancer activity of small amphipathic β²,²-amino acid derivatives” (Eur J Med Chem, 2012)

Legend:
[1] = Hemolytic activity in human RBC assessed as hemoglobin release; assay type: ADME, cell-based, Erythrocyte
Method in brief: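 Heparinized human blood was washed three times in PBS pre-warmed to 37 °C to remove plasma. Compounds were dissolved in PBS and mixed with the RBCs to a final 1% v/v erythrocytes. Samples were incubated for 1 h at 37 °C with agitation, then centrifuged. Hemoglobin release was read at 405 nm, relative to 0.1% v/v Triton X-100 (positive control) and PBS (negative control).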

Ramos [2] = assay: Cytotoxicity against human Ramos cells after 4 hrs by MTT assay; assay type: functional, cell-based
Method in brief: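 Ramos Burkitt's lymphoma cells, kept in suspension in RPMI 1640 with 10% FBS, were seeded at 4 × 10^5 cells/ml in serum-free RPMI 1640. Compounds in RPMI-1640 were added immediately, then 4 h at 37 °C, 5% CO2. MTT was added for a further 2 h, formazan dissolved in acidic isopropanol (0.04 N HCl), and A590 read. Survival was calculated against untreated medium control; 1% Triton X-100 served as positive control.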

Ramos [3] = assay: Selectivity index, ratio of EC50 for human RBC to IC50 for human Ramos cells; assay type: functional
Method in brief: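 Ramos IC50 came from a 4 h MTT assay: cells at 4 × 10^5 cells/ml in serum-free RPMI-1640, compounds added at once, 37 °C, 2 h MTT, read at 590 nm. RBC EC50 came from hemoglobin release at 405 nm: 1% v/v washed human erythrocytes in PBS, 1 h at 37 °C, Triton X-100 reference. SI = RBC EC50 / Ramos IC50.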

MRC5 = assay: Cytotoxicity against human MRC5 cells after 4 hrs by MTT assay; assay type: cell-based; conditions: MRC5, 4 h
Method in brief: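 MRC-5 embryonic lung fibroblast monolayers in MEM with 10% FBS were seeded at 1 × 10^5 cells/ml, grown overnight, then medium was replaced with compound solution. Exposure was 4 h at 37 °C, 5% CO2, then MTT for 2 h. Formazan was dissolved in acidic isopropanol (0.04 N HCl) and absorbance read at 590 nm. Background-corrected viability was taken relative to medium-only control, with Triton X-100 as positive control.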

Ramos [4] = assay: Selectivity index, ratio of EC50 for human MRC5 cells to IC50 for human Ramos cells; assay type: functional
Method in brief: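 Ramos cells were seeded at 4 × 10^5 cells/ml in serum-free RPMI-1640, and compounds in RPMI-1640 were added at once. MRC-5 fibroblasts were seeded at 1 × 10^5 cells/ml in MEM with 10% FBS, grown overnight, and the medium was then replaced with compound. Both were incubated 4 h at 37 °C, 5% CO2, then given MTT for 2 h. Formazan was dissolved in acidic isopropanol and read at 590 nm. Survival was expressed relative to the untreated medium control. SI = MRC-5 EC50 / Ramos IC50.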

[5] = Homo sapiens, Erythrocyte, read-out: EC50

SMILES	EC50 [1, 5] [µM]	IC50 (Ramos [2]) [µM]	Selectivity Index (Ramos [3])	EC50 (MRC5) [µM]	Selectivity Index (Ramos [4])	EC50 ([1]; erythrocyte)
CN1CCN(C(=O)C(CN)(Cc2ccc(C(F)(F)F)cc2)Cc2ccc(C(F)(F)F)cc2)CC1	526	27	19.6	182	6.7	–
CC(C)(C)c1ccc(CC(CN)(Cc2ccc(C(C)(C)C)cc2)C(=O)NCCN)cc1	18	10.6	1.7	6.1	0.6	–
N=C(N)NCCCNC(=O)C(CNC(=N)N)(Cc1ccc2ccccc2c1)Cc1ccc2ccccc2c1	–	79	–	760	9.6	ND(Insoluble)
NCCCNC(=O)C(CN)(Cc1ccc(C(F)(F)F)cc1)Cc1ccc(C(F)(F)F)cc1	790	11	72	30	2.8	–
NCCNC(=O)C(CN)(Cc1ccc(C(F)(F)F)cc1)Cc1ccc(C(F)(F)F)cc1	–	7.1	60	17.8	2.5	–
NCCCNC(=O)C(CN)(Cc1ccc2ccccc2c1)Cc1ccc2ccccc2c1	447	4.3	104	6.6	1.5	–
CN(C)CCOC(=O)C(CN)(Cc1ccc2ccccc2c1)Cc1ccc2ccccc2c1	458	3.1	148	12.7	4.1	–
N=C(N)NCCC[C@H](NC(=O)C(CN)(Cc1ccc2ccccc2c1)Cc1ccc2ccccc2c1)C(N)=O	425	107	4	552	5.2	–
CC(C)(C)c1ccc(CC(CNC(=N)N)(Cc2ccc(C(C)(C)C)cc2)C(=O)NCCCNC(=N)N)cc1	–	63	–	64	1	ND(Insoluble)
CN(C)CCNC(=O)C(CN)(Cc1ccc(C(C)(C)C)cc1)Cc1ccc(C(C)(C)C)cc1	–	28	9.8	49	1.8	–
N=C(N)NCCC[C@H](NC(=O)C(CN)(Cc1ccc(C(F)(F)F)cc1)Cc1ccc(C(F)(F)F)cc1)C(N)=O	990	> 254	–	> 634	–	–
CC(C)(C)c1ccc(CC(CN)(Cc2ccc(C(C)(C)C)cc2)C(=O)N[C@@H](CCCNC(=N)N)C(N)=O)cc1	> 654	136	>4.8	158	1.2	–
CN1CCN(C(=O)C(CN)(Cc2ccc(C(C)(C)C)cc2)Cc2ccc(C(C)(C)C)cc2)CC1	349	6.1	57	16.6	2.7	–
CN(C)CCOC(=O)C(CN)(Cc1ccc(C(F)(F)F)cc1)Cc1ccc(C(F)(F)F)cc1	437	2.3	190	8.2	3.6	–
CN(C)CCNC(=O)C(CN)(Cc1ccc2ccccc2c1)Cc1ccc2ccccc2c1	217	6.6	33	4.9	0.7	–
CN(C)CCNC(=O)C(CN)(Cc1ccc(C(F)(F)F)cc1)Cc1ccc(C(F)(F)F)cc1	–	11.4	41	47	4.1	–
CN(C)CCN1CCN(C(=O)C(CN)(Cc2ccc(C(F)(F)F)cc2)Cc2ccc(C(F)(F)F)cc2)CC1	1120	19	58	69	3.6	–
CC(C)(C)c1ccc(CC(CN)(Cc2ccc(C(C)(C)C)cc2)C(=O)NCCCN)cc1	254	14.4	17.6	35	2.4	–
CN(C)CCOC(=O)C(CN)(Cc1ccc(C(C)(C)C)cc1)Cc1ccc(C(C)(C)C)cc1	52	31	1.7	90	2.9	–
CN1CCN(C(=O)C(CN)(Cc2ccc3ccccc3c2)Cc2ccc3ccccc3c2)CC1	–	14	22	41	2.9	–
CN(C)CCN1CCN(C(=O)C(CN)(Cc2ccc3ccccc3c2)Cc2ccc3ccccc3c2)CC1	409	7.2	57	18.5	2.6	–
N=C(N)NCCCNC(=O)C(CNC(=N)N)(Cc1ccc(C(F)(F)F)cc1)Cc1ccc(C(F)(F)F)cc1	–	78	–	171	2.2	ND(Insoluble)
CN(C)CCN1CCN(C(=O)C(CN)(Cc2ccc(C(C)(C)C)cc2)Cc2ccc(C(C)(C)C)cc2)CC1	337	5.2	65	12	2.3	–
